# Assays:
# Settings in all cases: stereoisomer not certain
# [1] = target: OR51F2 (Homo sapiens) (UniProt Q8NH61)
# Procedure, shortened: (§1)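 Assay methods differ from source to source, frequently being transient luciferase assays in mammalian cell lines. For each receptor–molecule pair, the label responsive (active) applies when the original authors judged the measured signal statistically different from baseline, and non-responsive (inactive) applies otherwise.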
# [2] = target: OR51G1 (Homo sapiens) (UniProt Q8NGK1)
# Procedure, shortened: as §1
# [3] = target: OR51G2 (Homo sapiens) (UniProt Q8NGK0)
# Procedure, shortened: as §1
# [4] = target: OR51I1 (Homo sapiens) (UniProt Q9H343)
# Procedure, shortened: as §1
# [5] = target: OR51I2 (Homo sapiens) (UniProt Q9H344)
# Procedure, shortened: as §1
# [6] = target: OR51J1 (Homo sapiens) (UniProt Q9H342)
# Procedure, shortened: as §1
# [7] = target: T1, OR51L1 (Homo sapiens) (UniProt Q8NGJ5)
# T1 sequence (whole entry): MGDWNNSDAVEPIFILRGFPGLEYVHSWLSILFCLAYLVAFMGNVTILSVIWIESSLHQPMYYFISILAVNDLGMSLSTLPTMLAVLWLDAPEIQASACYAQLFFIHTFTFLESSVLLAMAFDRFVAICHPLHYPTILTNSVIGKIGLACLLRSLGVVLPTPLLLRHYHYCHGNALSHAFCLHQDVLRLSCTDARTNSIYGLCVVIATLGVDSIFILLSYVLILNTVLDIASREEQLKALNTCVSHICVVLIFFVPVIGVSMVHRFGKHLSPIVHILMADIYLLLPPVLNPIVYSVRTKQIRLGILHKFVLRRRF
# Procedure, shortened: as §1
# [8] = target: OR51M1 (Homo sapiens) (UniProt Q9H341)
# Procedure, shortened: as §1
# [9] = target: OR51Q1 (Homo sapiens) (UniProt Q8NH59)
# Procedure, shortened: as §1
# [10] = target: OR51S1 (Homo sapiens) (UniProt Q8NGJ8)
# Procedure, shortened: as §1
# [11] = target: OR51V1 (Homo sapiens) (UniProt Q9H2C8)
# Procedure, shortened: as §1
# [12] = target: OR52A1 (Homo sapiens) (UniProt Q9UKL2)
# Procedure, shortened: as §1
# [13] = target: OR52A5 (Homo sapiens) (UniProt Q9H2C5)
# Procedure, shortened: as §1
# [14] = target: OR52B2 (Homo sapiens) (UniProt Q96RD2)
# Procedure, shortened: as §1
# [15] = target: OR52B4 (Homo sapiens) (UniProt Q8NGK2)
# Procedure, shortened: as §1
# [16] = target: OR52B6 (Homo sapiens) (UniProt Q8NGF0)
# Procedure, shortened: as §1
# [17] = target: OR51F1 (Homo sapiens) (UniProt A6NGY5)
# Procedure, shortened: as §1
# [18] = target: OR51H1 (Homo sapiens) (UniProt Q8NH63)
# Procedure, shortened: as §1
# [19] = target: OR51T1 (Homo sapiens) (UniProt Q8NGJ9)
# Procedure, shortened: as §1
# [20] = target: OR52A4P (Homo sapiens) (UniProt A6NMU1)
# Procedure, shortened: as §1
# Sequence of OR52B4 (Homo sapiens) (Q8NGK2 whole entry): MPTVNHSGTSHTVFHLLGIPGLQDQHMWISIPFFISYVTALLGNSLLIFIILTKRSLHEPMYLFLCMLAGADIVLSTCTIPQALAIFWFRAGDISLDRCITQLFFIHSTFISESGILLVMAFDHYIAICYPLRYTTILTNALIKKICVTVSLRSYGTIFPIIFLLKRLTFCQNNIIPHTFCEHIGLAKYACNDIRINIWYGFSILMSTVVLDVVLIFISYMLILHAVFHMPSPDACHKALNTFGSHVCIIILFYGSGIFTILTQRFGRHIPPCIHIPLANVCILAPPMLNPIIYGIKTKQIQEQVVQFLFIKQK
# Sequence of OR51S1 (Homo sapiens) (Q8NGJ8 whole entry): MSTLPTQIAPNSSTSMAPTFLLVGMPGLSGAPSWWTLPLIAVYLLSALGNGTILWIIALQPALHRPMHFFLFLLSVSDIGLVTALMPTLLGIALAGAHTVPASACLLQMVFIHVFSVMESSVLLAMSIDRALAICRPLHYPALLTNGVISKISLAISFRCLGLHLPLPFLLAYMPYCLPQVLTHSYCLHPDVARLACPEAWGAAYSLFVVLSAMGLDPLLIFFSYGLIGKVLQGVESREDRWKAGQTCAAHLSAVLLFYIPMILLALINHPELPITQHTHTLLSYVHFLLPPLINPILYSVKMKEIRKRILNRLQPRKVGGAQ
# Sequence of OR52A5 (Homo sapiens) (Q9H2C5 whole entry): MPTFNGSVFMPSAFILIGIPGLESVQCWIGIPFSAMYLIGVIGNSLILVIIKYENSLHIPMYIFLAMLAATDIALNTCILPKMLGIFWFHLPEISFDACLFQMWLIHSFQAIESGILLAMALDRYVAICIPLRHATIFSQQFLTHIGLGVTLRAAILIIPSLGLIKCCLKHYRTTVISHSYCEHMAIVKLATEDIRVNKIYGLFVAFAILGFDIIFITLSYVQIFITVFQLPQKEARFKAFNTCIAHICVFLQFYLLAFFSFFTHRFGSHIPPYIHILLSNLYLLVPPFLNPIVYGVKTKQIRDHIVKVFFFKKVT
# Sequence of OR52B6 (Homo sapiens) (Q8NGF0 whole entry): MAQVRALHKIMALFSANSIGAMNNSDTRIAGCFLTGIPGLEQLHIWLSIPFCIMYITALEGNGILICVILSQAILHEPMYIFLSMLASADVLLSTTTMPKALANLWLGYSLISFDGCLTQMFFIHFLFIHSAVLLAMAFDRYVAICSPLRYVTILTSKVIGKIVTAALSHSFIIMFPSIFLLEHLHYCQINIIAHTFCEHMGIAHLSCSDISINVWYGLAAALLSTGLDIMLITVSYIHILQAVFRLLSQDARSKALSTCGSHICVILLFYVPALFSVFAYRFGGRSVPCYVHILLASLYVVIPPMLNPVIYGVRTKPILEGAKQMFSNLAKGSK
# Sequence of OR52B2 (Homo sapiens) (Q96RD2 whole entry): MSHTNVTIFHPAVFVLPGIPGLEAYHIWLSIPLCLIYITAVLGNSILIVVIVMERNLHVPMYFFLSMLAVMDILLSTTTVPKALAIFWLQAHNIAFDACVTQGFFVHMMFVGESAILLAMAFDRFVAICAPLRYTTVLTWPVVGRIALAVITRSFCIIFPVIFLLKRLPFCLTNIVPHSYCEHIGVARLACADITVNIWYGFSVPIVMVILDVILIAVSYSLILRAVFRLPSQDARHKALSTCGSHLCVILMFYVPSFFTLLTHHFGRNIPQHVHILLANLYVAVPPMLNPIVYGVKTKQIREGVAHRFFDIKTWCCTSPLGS
# Sequence of OR51F2 (Homo sapiens) (Q8NH61 whole entry): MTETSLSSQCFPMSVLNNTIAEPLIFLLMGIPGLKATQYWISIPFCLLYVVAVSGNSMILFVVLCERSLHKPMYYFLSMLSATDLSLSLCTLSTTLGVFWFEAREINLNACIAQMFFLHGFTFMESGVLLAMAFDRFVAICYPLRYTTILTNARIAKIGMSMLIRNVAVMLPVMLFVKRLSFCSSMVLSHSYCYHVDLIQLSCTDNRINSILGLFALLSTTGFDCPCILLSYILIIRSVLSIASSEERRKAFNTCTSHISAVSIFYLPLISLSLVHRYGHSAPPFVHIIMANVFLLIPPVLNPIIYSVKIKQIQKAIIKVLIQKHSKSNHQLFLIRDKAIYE
# Sequence of OR51V1 (Homo sapiens) (Q9H2C8 whole entry): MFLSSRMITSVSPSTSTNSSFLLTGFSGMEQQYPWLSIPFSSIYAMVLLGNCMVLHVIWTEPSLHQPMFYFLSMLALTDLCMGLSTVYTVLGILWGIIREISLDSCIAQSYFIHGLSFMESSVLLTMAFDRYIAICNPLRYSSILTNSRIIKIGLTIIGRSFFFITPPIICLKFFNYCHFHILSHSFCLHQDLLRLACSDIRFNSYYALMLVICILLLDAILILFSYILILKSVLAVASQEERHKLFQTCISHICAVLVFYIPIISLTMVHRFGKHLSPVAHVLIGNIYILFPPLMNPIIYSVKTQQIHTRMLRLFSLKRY
# Sequence of OR52A1 (Homo sapiens) (Q9UKL2 whole entry): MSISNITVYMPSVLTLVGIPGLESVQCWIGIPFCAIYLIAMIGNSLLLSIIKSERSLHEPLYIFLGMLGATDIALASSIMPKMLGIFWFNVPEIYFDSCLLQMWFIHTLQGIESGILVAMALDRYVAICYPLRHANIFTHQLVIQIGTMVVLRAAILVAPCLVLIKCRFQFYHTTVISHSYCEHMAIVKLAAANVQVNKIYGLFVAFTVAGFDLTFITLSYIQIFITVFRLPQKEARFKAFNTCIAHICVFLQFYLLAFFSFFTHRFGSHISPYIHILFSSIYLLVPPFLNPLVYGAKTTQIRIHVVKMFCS
# Sequence of OR51J1 (Homo sapiens) (Q9H342 whole entry): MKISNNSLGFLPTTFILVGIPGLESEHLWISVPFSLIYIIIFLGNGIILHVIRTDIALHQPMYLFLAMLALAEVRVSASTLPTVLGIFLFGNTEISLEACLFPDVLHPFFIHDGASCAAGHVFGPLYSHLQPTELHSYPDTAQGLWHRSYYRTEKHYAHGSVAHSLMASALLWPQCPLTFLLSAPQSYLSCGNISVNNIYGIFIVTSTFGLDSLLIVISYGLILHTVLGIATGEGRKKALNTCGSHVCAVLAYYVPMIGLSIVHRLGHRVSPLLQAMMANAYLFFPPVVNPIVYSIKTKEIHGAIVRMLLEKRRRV
# Sequence of OR51M1 (Homo sapiens) (Q9H341 whole entry): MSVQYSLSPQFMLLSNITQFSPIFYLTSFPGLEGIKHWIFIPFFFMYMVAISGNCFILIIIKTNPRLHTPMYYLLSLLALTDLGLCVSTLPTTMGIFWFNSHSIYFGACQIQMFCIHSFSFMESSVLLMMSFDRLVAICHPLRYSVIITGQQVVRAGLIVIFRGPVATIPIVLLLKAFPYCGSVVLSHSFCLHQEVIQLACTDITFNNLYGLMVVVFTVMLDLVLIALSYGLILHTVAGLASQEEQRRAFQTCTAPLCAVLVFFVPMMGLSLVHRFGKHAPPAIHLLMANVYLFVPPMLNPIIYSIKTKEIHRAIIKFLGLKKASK
# Sequence of OR51G1 (Homo sapiens) (Q8NGK1 whole entry): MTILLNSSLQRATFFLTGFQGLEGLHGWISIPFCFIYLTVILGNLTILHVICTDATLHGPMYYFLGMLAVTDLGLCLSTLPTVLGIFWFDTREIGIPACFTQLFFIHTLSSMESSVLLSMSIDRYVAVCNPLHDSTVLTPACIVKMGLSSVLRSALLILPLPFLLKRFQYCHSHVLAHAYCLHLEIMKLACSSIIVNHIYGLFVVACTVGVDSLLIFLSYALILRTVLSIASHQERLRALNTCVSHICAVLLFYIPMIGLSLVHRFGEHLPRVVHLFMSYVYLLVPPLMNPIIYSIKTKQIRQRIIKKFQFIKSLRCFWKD
# Sequence of OR51G2 (Homo sapiens) (Q8NGK0 whole entry): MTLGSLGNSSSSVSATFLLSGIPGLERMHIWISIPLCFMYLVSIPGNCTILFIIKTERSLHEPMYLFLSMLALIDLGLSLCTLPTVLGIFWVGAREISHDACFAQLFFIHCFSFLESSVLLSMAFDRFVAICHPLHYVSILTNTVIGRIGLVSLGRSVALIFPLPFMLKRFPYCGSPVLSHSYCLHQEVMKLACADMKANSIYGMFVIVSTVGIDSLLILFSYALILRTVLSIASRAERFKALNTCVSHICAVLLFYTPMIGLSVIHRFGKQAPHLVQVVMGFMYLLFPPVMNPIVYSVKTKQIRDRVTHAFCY
# Sequence of OR51Q1 (Homo sapiens) (Q8NH59 whole entry): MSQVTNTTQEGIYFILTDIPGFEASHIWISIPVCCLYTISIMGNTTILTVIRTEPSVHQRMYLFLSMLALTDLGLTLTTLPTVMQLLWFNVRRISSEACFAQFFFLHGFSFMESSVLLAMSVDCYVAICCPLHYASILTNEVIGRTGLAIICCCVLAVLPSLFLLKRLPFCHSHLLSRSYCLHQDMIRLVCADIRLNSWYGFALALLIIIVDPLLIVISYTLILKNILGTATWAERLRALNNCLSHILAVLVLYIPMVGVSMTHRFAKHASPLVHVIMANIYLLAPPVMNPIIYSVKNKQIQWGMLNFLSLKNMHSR
# Sequence of OR51I2 (Homo sapiens) (Q9H344 whole entry): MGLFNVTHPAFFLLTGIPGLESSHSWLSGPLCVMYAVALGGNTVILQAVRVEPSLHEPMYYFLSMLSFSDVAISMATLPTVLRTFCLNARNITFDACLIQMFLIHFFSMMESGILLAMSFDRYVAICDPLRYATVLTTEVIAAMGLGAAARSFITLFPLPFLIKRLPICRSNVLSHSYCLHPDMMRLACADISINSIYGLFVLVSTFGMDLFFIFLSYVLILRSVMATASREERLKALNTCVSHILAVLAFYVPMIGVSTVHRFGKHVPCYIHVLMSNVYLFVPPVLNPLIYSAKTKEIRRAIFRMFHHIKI
# Sequence of OR51I1 (Homo sapiens) (Q9H343 whole entry): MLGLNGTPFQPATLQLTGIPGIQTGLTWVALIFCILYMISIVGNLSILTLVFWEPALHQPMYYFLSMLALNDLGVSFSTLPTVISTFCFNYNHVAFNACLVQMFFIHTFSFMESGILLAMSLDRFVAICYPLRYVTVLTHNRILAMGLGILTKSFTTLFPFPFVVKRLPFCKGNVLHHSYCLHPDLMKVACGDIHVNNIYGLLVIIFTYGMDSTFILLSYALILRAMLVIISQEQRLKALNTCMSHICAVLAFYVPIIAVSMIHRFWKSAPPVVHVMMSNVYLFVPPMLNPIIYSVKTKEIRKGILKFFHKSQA
smiles,measurement,setting,value
C=CCOC(=O)Cc1ccccc1,odorant receptor agonist call,[1],inactive
same,odorant receptor agonist call,[2],inactive
same,odorant receptor agonist call,[3],inactive
same,odorant receptor agonist call,[4],inactive
same,odorant receptor agonist call,[5],inactive
same,odorant receptor agonist call,[6],inactive
same,odorant receptor agonist call,[7],active
same,odorant receptor agonist call,[8],inactive
same,odorant receptor agonist call,[9],inactive
same,odorant receptor agonist call,[10],inactive
same,odorant receptor agonist call,[11],inactive
same,odorant receptor agonist call,[12],inactive
same,odorant receptor agonist call,[13],inactive
same,odorant receptor agonist call,[14],inactive
same,odorant receptor agonist call,[15],inactive
same,odorant receptor agonist call,[16],inactive
C=CCc1ccccc1,odorant receptor agonist call,[7],inactive
Cc1c([N+](=O)[O-])c(C)c([N+](=O)[O-])c(C(C)(C)C)c1[N+](=O)[O-],odorant receptor agonist call,[17],inactive
same,odorant receptor agonist call,[1],inactive
same,odorant receptor agonist call,[2],inactive
same,odorant receptor agonist call,[3],inactive
same,odorant receptor agonist call,[18],inactive
same,odorant receptor agonist call,[4],inactive
same,odorant receptor agonist call,[5],inactive
same,odorant receptor agonist call,[6],inactive
same,odorant receptor agonist call,[7],inactive
same,odorant receptor agonist call,[8],inactive
same,odorant receptor agonist call,[9],inactive
same,odorant receptor agonist call,[10],inactive
same,odorant receptor agonist call,[19],inactive
same,odorant receptor agonist call,[11],inactive
same,odorant receptor agonist call,[12],inactive
same,odorant receptor agonist call,[20],inactive
same,odorant receptor agonist call,[13],inactive
same,odorant receptor agonist call,[14],inactive
same,odorant receptor agonist call,[15],inactive
same,odorant receptor agonist call,[16],inactive
CCC1CCC(=O)O1 (centres undefined),odorant receptor agonist call,[7],inactive
O=c1cc(O)c2ccccc2o1,odorant receptor agonist call,[7],inactive

# Source: the M2OR odorant receptor database
